Published values gathered from unrelated publications.
Observed: microbial growth

SMILES	organism	method	strain	time	MIC
O=C(O)CN1C(=O)/C(=C/c2ccc(-c3ccc(N(c4ccccc4)c4ccccc4)cc3)c3ccccc23)NC1=S	Micrococcus luteus	broth dilution	ATCC10240	–	> 1000 µg/mL
O=c1[nH]c(NCc2ccc(Cl)c(Cl)c2)nc2ncn(CCN3CCOCC3)c12	Lactobacillus acidophilus	agar dilution	–	48 h	4 µg/mL
CC1=NN(CNC(=O)c2ccccc2)C(=O)C1=NNn1c(-c2ccccc2)nc2ccccc2c1=O	Micrococcus luteus	broth dilution	–	24 h	51.9 µM
COC(=O)c1sc(C(C)(C)C)cc1NC(=O)Nc1ccc(C)cc1	Staphylococcus aureus	–	NCTC8325	–	> 100 µM
CC1=NN(CNc2ccc(O)cc2)C(=O)C1=NNn1c(-c2ccccc2)nc2ccccc2c1=O	Micrococcus luteus	broth dilution	–	24 h	53.5 µM
COc1ccc(-c2cc3c(C)nc(N)nc3n([C@H]3CC[C@H](OCCO)CC3)c2=O)cn1	Staphylococcus aureus	–	NCTC8325	–	> 30 µM
O=C(O)CN1C(=O)/C(=C/c2ccc(-c3ccc(N(c4ccccc4)c4ccccc4)cc3)cc2)NC1=S	Micrococcus luteus	broth dilution	ATCC10240	–	1.95 µg/mL
CC1COc2c(N3CCN(C)CC3)c(F)cc3c(=O)c(C(=O)O)cn1c23 (centres unmarked)	Staphylococcus aureus	–	NCTC8325	–	0.5 to 2 µM
O=C1NC(=S)S/C1=C\c1c2ccccc2c(-c2ccc(N(c3ccccc3)c3ccccc3)cc2)c2ccccc12	Micrococcus luteus	broth dilution	ATCC10240	–	> 1000 µg/mL
O=C1NC(=O)/C(=C/c2ccc3c(c2)OC(F)(F)O3)S1	Staphylococcus aureus	–	NCTC8325	–	> 30 µM
O=C1NN=C(N=Cc2ccc(O)cc2O)C1=NNn1c(-c2ccccc2)nc2ccccc2c1=O	Micrococcus luteus	broth dilution	–	24 h	53.5 µM
O=C1NC(=S)S/C1=C\c1ccc(-c2ccc(N(c3ccccc3)c3ccccc3)cc2)c2ccccc12	Micrococcus luteus	broth dilution	ATCC10240	–	250 µg/mL
O=C(O)c1cn(C2CC2)c2cc(N3CCNCC3)c(F)cc2c1=O	Micrococcus luteus	broth dilution	–	24 h	0.57 µM
O=C(O)CN1C(=O)/C(=C/c2ccc(-c3ccc(N(c4ccccc4)c4ccccc4)cc3)c3ccccc23)SC1=S	Micrococcus luteus	broth dilution	ATCC10240	–	31.3 µg/mL
Cc1ncc([N+](=O)[O-])n1CCO	Lactobacillus acidophilus	agar dilution	–	48 h	> 16 µg/mL
CO[C@H]1C[C@@H]2CC[C@@H](C)[C@@](O)(O2)C(=O)C(=O)N2CCCC[C@H]2C(=O)O[C@H]([C@H](C)C[C@@H]2CC[C@@H](OC(=O)C(C)(CO)CO)[C@H](OC)C2)CC(=O)[C@H](C)/C=C(\C)[C@@H](O)[C@@H](OC)C(=O)[C@H](C)C[C@H](C)/C=C/C=C/C=C/1C	Staphylococcus aureus	–	NCTC8325	–	> 30 µM
CC1(C)S[C@@H]2[C@H](NC(=O)[C@H](N)c3ccccc3)C(=O)N2[C@H]1C(=O)O	Bifidobacterium longum	broth dilution	ATCCBAA999	–	0.25 µg/mL
